pIC50: −log10 of the molar value. Active and inactive are the calls of the source. The rule behind the calls is not given here.
Legend:
RAW264.7 = assay: Inhibition of LPS-induced COX-2 expression in mouse RAW264.7 cells at >1.25 uM by Western blot analysis; type: functional, cell-based
[1] = target: Prostaglandin G/H synthase 1 (Homo sapiens, UniProt P23219); assay: Inhibition of COX-1 by chemiluminescent assay
[2] = target: T1, Prostaglandin G/H synthase 2 (Homo sapiens, UniProt P35354); assay: Inhibition of COX-2 by chemiluminescent assay
T1 sequence (P35354 whole entry): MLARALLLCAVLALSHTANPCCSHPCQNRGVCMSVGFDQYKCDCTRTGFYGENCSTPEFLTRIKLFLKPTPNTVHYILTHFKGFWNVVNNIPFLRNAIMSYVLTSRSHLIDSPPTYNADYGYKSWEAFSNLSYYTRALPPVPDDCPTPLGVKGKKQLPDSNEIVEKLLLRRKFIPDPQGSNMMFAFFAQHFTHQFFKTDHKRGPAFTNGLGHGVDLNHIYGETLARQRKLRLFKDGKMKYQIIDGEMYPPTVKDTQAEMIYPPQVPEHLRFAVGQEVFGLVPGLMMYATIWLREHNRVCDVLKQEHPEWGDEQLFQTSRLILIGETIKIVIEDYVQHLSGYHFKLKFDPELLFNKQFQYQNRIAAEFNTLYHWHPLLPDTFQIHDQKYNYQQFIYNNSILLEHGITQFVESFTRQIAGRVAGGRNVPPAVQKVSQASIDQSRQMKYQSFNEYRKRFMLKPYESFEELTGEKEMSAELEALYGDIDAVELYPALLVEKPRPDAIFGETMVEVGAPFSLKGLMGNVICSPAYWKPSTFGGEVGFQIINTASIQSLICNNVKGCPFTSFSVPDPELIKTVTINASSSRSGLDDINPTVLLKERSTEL

[3] = Selectivity index, ratio of IC50 for COX-1 to IC50 for COX-2
Method in brief: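 COX-1 and COX-2 inhibition measured with a chemiluminescent enzyme assay kit. Each IC₅₀ (50% enzyme inhibition) is the mean of two determinations. Selectivity index taken as COX-1 IC₅₀ divided by COX-2 IC₅₀.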

[4] = Cytotoxicity against LPS-activated mouse RAW264.7 cells after 24 hrs by MTT method; type: cell-based; details: LPS-activated RAW264.7 cells
Method in brief: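 MTT assay in RAW264.7 cells grown in DMEM with 5% FBS, penicillin and streptomycin at 37 °C under 5% CO₂. Cells were seeded at 5 × 10⁴ per well and exposed for 24 h to compounds diluted from DMSO stocks (0.1% DMSO final). MTT (4 mg/mL) was added 4 h before the end, then plates were centrifuged and supernatant removed. CC₅₀ is the concentration cutting viability to 50%; mean of three experiments in triplicate.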

Sequence of Prostaglandin G/H synthase 1 (P23219 whole entry): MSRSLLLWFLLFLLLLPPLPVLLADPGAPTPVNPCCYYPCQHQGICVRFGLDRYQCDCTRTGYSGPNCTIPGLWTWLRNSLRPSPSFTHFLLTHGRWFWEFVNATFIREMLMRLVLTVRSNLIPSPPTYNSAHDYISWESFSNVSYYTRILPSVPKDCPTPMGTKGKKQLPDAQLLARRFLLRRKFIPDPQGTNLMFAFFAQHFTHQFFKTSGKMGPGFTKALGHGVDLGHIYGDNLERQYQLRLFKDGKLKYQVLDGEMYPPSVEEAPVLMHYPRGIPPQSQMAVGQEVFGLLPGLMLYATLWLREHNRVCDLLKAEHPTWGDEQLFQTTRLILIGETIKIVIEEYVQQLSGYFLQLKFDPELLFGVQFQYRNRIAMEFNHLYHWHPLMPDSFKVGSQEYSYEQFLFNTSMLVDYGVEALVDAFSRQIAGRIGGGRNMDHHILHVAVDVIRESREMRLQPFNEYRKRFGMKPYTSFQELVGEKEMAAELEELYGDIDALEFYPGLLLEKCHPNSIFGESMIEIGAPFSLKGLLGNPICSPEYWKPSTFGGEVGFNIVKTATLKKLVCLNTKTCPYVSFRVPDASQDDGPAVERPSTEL

Compound	pIC50 [1]	pIC50 [2]	Ratio IC50 [3]	inhibition (RAW264.7)	CC50 at 24 h [4] [µM]
Cc1ccccc1C1CC(c2ccc(Cl)c(Cl)c2)=NN1C1=NC(=O)CS1 (stereo unspecified)	4.34	4.79	2.8		179
O=C1CSC(N2N=C(c3ccc(Cl)c(Cl)c3)CC2c2ccc(Br)cc2)=N1 (stereo unspecified)	4.31	5.12	6.4		280
Cc1ccc(C2CC(c3ccc(C)c(C)c3)=NN2C2=NC(=O)CS2)cc1 (stereo unspecified)	4.34	5.92	37.8		384
Cc1ccc(C2=NN(C3=NC(=O)CS3)C(c3ccccc3C)C2)cc1C (stereo unspecified)	4.33	5.20	7.5		317
Cc1ccc(C2=NN(C3=NC(=O)CS3)C(c3cccc(Cl)c3)C2)cc1C (stereo unspecified)	< 4.30	5.28	> 9.6		178
Cc1ccc(C2CC(c3ccc(Cl)c(Cl)c3)=NN2C2=NC(=O)CS2)cc1 (stereo unspecified)	4.35	5.33	9.4		279
Cc1ccc(C2=NN(C3=NC(=O)CS3)C(c3ccccc3Cl)C2)cc1C (stereo unspecified)	4.36	5.14	6.1		227
COc1ccc(C2CC(c3ccc(C)c(C)c3)=NN2C2=NC(=O)CS2)cc1 (stereo unspecified)	< 4.30	5.54	> 17.2		387
Cc1cccc(C2CC(c3ccc(Cl)c(Cl)c3)=NN2C2=NC(=O)CS2)c1 (stereo unspecified)	< 4.30	5.14	> 6.9		204
O=C1CSC(N2N=C(c3ccc(Cl)c(Cl)c3)CC2c2cccc(Cl)c2)=N1 (stereo unspecified)	< 4.30	4.79	> 3.1		165
Cc1cccc(C2CC(c3ccc(C)c(C)c3)=NN2C2=NC(=O)CS2)c1 (stereo unspecified)	< 4.30	5.57	> 18.5		237
Cc1ccc(C2=NN(C3=NC(=O)CS3)C(c3ccc(Br)cc3)C2)cc1C (stereo unspecified)	< 4.30	5.74	> 27.8		365
Cc1ccc(C2=NN(C3=NC(=O)CS3)C(c3ccc(Cl)cc3)C2)cc1C (stereo unspecified)	4.31	5.35	10.8		226
COc1ccc(C2CC(c3ccc(Cl)c(Cl)c3)=NN2C2=NC(=O)CS2)cc1 (stereo unspecified)	< 4.30	5.17	> 7.4		264

These reach a higher pIC50 [1]. Values come first.

pIC50 [1]	pIC50 [2]	Ratio IC50 [3]	Compound	inhibition (RAW264.7)	CC50 at 24 h [4] [µM]
4.37	6.30	84.8	Cc1ccc(C2=NN(C3=NC(=O)CS3)C(c3ccccc3)C2)cc1C (stereo unspecified)	Active	> 450
4.48	5.57	12.3	O=C1CSC(N2N=C(c3ccc(Cl)c(Cl)c3)CC2c2ccccc2)=N1 (stereo unspecified)		295
4.40	4.74	2.2	O=C1CSC(N2N=C(c3ccc(Cl)c(Cl)c3)CC2c2ccccc2Cl)=N1 (stereo unspecified)		143
4.46	4.71	1.8	O=C1CSC(N2N=C(c3ccc(Cl)c(Cl)c3)CC2c2ccc(F)cc2)=N1 (stereo unspecified)		139
4.42	4.93	3.2	O=C1CSC(N2N=C(c3ccc(Cl)c(Cl)c3)CC2c2ccc(Cl)cc2)=N1 (stereo unspecified)		187
4.39	5.19	6.4	Cc1ccc(C2=NN(C3=NC(=O)CS3)C(c3ccc(F)cc3)C2)cc1C (stereo unspecified)		246

Reference: ChEMBL document CHEMBL2157901, “Synthesis, biological evaluation and molecular modeling of dihydro-pyrazolyl-thiazolinone derivatives as potential COX-2 inhibitors” (Bioorg Med Chem, 2012)
